Source: ChEMBL document CHEMBL5724801, “EUbOPEN Chemogenomics Library - Multiplex” (2024)
“And” between values parts separate entries of the source, which are not always exact repeats. Equal entries are not always repeated.

Tested on: Fibroblast
Test: Multiplex assay against human fibroblast
Format: toxicity, cell-based
In short: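 Live cells carried four stains from seeding: Hoechst33342, BioTracker Green Microtubule Cytoskeleton Dye, MitoTracker Red and Annexin V Alexa Fluor 680. They were imaged on a CQ1 microscope at 37°C and 5% CO2 after compound addition. Using CellPathfinder machine-learning gating, cells were split into Hoechst high-intensity objects or normal cells, normal cells into healthy, pyknosed or fragmented nuclei, and pyknosed cells into mitotic or apoptotic; tubulin, mitochondrial-mass and membrane-permeability phenotypes are per cents of healthy-nucleus cells.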

[1] = 12 h, 1 µM, compound concentration 1 uM
[2] = 12 h, 10 µM, compound concentration 10 uM
[3] = 24 h, 1 µM, compound concentration 1 uM
[4] = 24 h, 10 µM, compound concentration 10 uM
[5] = 48 h, 1 µM, compound concentration 1 uM
[6] = 48 h, 10 µM, compound concentration 10 uM

Structure (SMILES): O=C1NCc2ccc3c(-c4cccc(Cl)c4)c[nH]c3c21
- Population Apoptotic (%) [1]: 13.51% and 26.32%
- Population Fragmented Nuclei (%) [1]: 16.45% and 5.58%
- Population Healthy Nuclei (%) [1]: 59.21% and 76.74%
- Population Hoechst High Intensity Objects (%) [1]: 0%
- Population Membrane Permeable-Phenotype (%) [1]: 4.44% and 3.64%
- Population Mitochondria Different-Phenotype (%) [1]: 8.89% and 8.48%
- Population Mitotic Cells (%) [1]: 86.49% and 73.68%
- Population Normal (%) [1]: 100%
- Population Pyknosed Nuclei (%) [1]: 24.34% and 17.67%
- Population Tubulin-Different-Phenotype (%) [1]: 10% and 13.33%
- Total Cell Count [1]: 152 and 215
- Population Apoptotic (%) [2]: 23.21% and 34.92%
- Population Fragmented Nuclei (%) [2]: 9.88% and 1.93%
- Population Healthy Nuclei (%) [2]: 57.56% and 67.63%
- Population Hoechst High Intensity Objects (%) [2]: 0%
- Population Membrane Permeable-Phenotype (%) [2]: 3.03% and 5%
- Population Mitochondria Different-Phenotype (%) [2]: 15.15% and 17.86%
- Population Mitotic Cells (%) [2]: 76.79% and 65.08%
- Population Normal (%) [2]: 100%
- Population Pyknosed Nuclei (%) [2]: 32.56% and 30.43%
- Population Tubulin-Different-Phenotype (%) [2]: 8.08% and 17.14%
- Total Cell Count [2]: 172 and 207
- Population Apoptotic (%) [3]: 18.75% and 20.59%
- Population Fragmented Nuclei (%) [3]: 13.25% and 6.58%
- Population Healthy Nuclei (%) [3]: 65.56% and 79.42%
- Population Hoechst High Intensity Objects (%) [3]: 0%
- Population Membrane Permeable-Phenotype (%) [3]: 7.07% and 4.66%
- Population Mitochondria Different-Phenotype (%) [3]: 10.1% and 5.18%
- Population Mitotic Cells (%) [3]: 81.25% and 79.41%
- Population Normal (%) [3]: 100%
- Population Pyknosed Nuclei (%) [3]: 21.19% and 13.99%
- Population Tubulin-Different-Phenotype (%) [3]: 13.13% and 9.84%
- Total Cell Count [3]: 151 and 243
- Population Apoptotic (%) [4]: 30.77% and 40.54%
- Population Fragmented Nuclei (%) [4]: 11.59% and 4.85%
- Population Healthy Nuclei (%) [4]: 64.63% and 77.18%
- Population Hoechst High Intensity Objects (%) [4]: 0%
- Population Membrane Permeable-Phenotype (%) [4]: 3.77%
- Population Mitochondria Different-Phenotype (%) [4]: 12.26% and 8.81%
- Population Mitotic Cells (%) [4]: 69.23% and 59.46%
- Population Normal (%) [4]: 100%
- Population Pyknosed Nuclei (%) [4]: 23.78% and 17.96%
- Population Tubulin-Different-Phenotype (%) [4]: 9.43% and 8.81%
- Total Cell Count [4]: 164 and 206
- Population Apoptotic (%) [5]: 20.83% and 38.89%
- Population Fragmented Nuclei (%) [5]: 10.71% and 5.78%
- Population Healthy Nuclei (%) [5]: 75% and 86.22%
- Population Hoechst High Intensity Objects (%) [5]: 0%
- Population Membrane Permeable-Phenotype (%) [5]: 4.76% and 5.67%
- Population Mitotic Cells (%) [5]: 79.17% and 61.11%
- Population Normal (%) [5]: 100%
- Population Pyknosed Nuclei (%) [5]: 14.29% and 8%
- Population Tubulin-Different-Phenotype (%) [5]: 7.94% and 9.28%
- Total Cell Count [5]: 168 and 225
- Population Apoptotic (%) [6]: 20% and 60%
- Population Fragmented Nuclei (%) [6]: 11.49% and 4.95%
- Population Healthy Nuclei (%) [6]: 77.01% and 82.67%
- Population Hoechst High Intensity Objects (%) [6]: 0%
- Population Membrane Permeable-Phenotype (%) [6]: 2.24% and 5.99%
- Population Mitochondria Different-Phenotype (%) [6]: 10.45% and 5.99%
- Population Mitotic Cells (%) [6]: 80% and 40%
- Population Normal (%) [6]: 100%
- Population Pyknosed Nuclei (%) [6]: 11.49% and 12.38%
- Population Tubulin-Different-Phenotype (%) [6]: 5.97% and 10.18%
- Total Cell Count [6]: 174 and 202

Structure (SMILES): CCCCCCNC(=O)Nc1ccc(S(=O)(=O)Nc2ccc(CCNC[C@H](O)COc3ccc(O)cc3)cc2)cc1 [L-755507]
- Population Apoptotic (%) [1]: 40% and 46%
- Population Fragmented Nuclei (%) [1]: 27% and 21%
- Population Healthy Nuclei (%) [1]: 59%
- Population Hoechst High Intensity Objects (%) [1]: 1% and 3%
- Population Membrane Permeable-Phenotype (%) [1]: 3%
- Population Mitochondria Different-Phenotype (%) [1]: 6% and 3%
- Population Mitotic Cells (%) [1]: 60% and 53%
- Population Normal (%) [1]: 98% and 96%
- Population Pyknosed Nuclei (%) [1]: 12% and 19%
- Population Tubulin-Different-Phenotype (%) [1]: 34% and 36%
- Total Cell Count [1]: 198 and 160
- Population Apoptotic (%) [2]: 45% and 42%
- Population Fragmented Nuclei (%) [2]: 17% and 34%
- Population Healthy Nuclei (%) [2]: 72% and 48%
- Population Hoechst High Intensity Objects (%) [2]: 5%
- Population Membrane Permeable-Phenotype (%) [2]: 0% and 1%
- Population Mitochondria Different-Phenotype (%) [2]: 10% and 19%
- Population Mitotic Cells (%) [2]: 54% and 57%
- Population Normal (%) [2]: 94%
- Population Pyknosed Nuclei (%) [2]: 10% and 17%
- Population Tubulin-Different-Phenotype (%) [2]: 47% and 64%
- Total Cell Count [2]: 218 and 172
- Population Apoptotic (%) [3]: 31% and 39%
- Population Fragmented Nuclei (%) [3]: 26%
- Population Healthy Nuclei (%) [3]: 63% and 59%
- Population Hoechst High Intensity Objects (%) [3]: 1% and 2%
- Population Membrane Permeable-Phenotype (%) [3]: 0% and 3%
- Population Mitochondria Different-Phenotype (%) [3]: 3% and 12%
- Population Mitotic Cells (%) [3]: 68% and 60%
- Population Normal (%) [3]: 98% and 97%
- Population Pyknosed Nuclei (%) [3]: 9% and 13%
- Population Tubulin-Different-Phenotype (%) [3]: 27% and 44%
- Total Cell Count [3]: 196 and 176
- Population Apoptotic (%) [4]: 72% and 50%
- Population Fragmented Nuclei (%) [4]: 21% and 38%
- Population Healthy Nuclei (%) [4]: 70% and 51%
- Population Hoechst High Intensity Objects (%) [4]: 8% and 4%
- Population Membrane Permeable-Phenotype (%) [4]: 0% and 3%
- Population Mitochondria Different-Phenotype (%) [4]: 8% and 19%
- Population Mitotic Cells (%) [4]: 27% and 50%
- Population Normal (%) [4]: 91% and 95%
- Population Pyknosed Nuclei (%) [4]: 8% and 9%
- Population Tubulin-Different-Phenotype (%) [4]: 38% and 65%
- Total Cell Count [4]: 232 and 168
- Population Apoptotic (%) [5]: 62% and 53%
- Population Fragmented Nuclei (%) [5]: 28% and 33%
- Population Healthy Nuclei (%) [5]: 63% and 58%
- Population Hoechst High Intensity Objects (%) [5]: 3% and 4%
- Population Membrane Permeable-Phenotype (%) [5]: 0% and 1%
- Population Mitochondria Different-Phenotype (%) [5]: 4% and 6%
- Population Mitotic Cells (%) [5]: 37% and 46%
- Population Normal (%) [5]: 96% and 95%
- Population Pyknosed Nuclei (%) [5]: 8%
- Population Tubulin-Different-Phenotype (%) [5]: 31% and 33%
- Total Cell Count [5]: 201 and 170
- Population Apoptotic (%) [6]: 79% and 71%
- Population Fragmented Nuclei (%) [6]: 19% and 42%
- Population Healthy Nuclei (%) [6]: 69% and 53%
- Population Hoechst High Intensity Objects (%) [6]: 6% and 3%
- Population Membrane Permeable-Phenotype (%) [6]: 1% and 5%
- Population Mitochondria Different-Phenotype (%) [6]: 8% and 11%
- Population Mitotic Cells (%) [6]: 20% and 28%
- Population Normal (%) [6]: 93% and 96%
- Population Pyknosed Nuclei (%) [6]: 10% and 3%
- Population Tubulin-Different-Phenotype (%) [6]: 49% and 55%
- Total Cell Count [6]: 240 and 184
